Common to all, as to format: functional
In test [1] the target is T1, Guanine nucleotide-binding protein G(i) subunit alpha-3 (Homo sapiens, UniProt P08754). Briefly: Concentration required to stimulate binding of [35S]GTP-gamma-S, with G alpha i3. The essentials: (§1)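 His-tagged recombinant Gαi subunits were expressed in E. coli BL21/DE3 and purified by IMAC. 3 pmol of subunit, native or in lipid vesicles, was incubated 30 min at 30 °C with 0.1 μM [35S]GTPγS in 50 mM Hepes-NaOH, 1 mM EDTA, 1 mM DTT and 100 μM MgSO4. The reaction was stopped with ice-cold buffer and filtered on cellulose nitrate. EC50 came from 1×10^-7 to 1×10^-4 M (eight concentrations).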
T1 sequence (P08754 whole entry): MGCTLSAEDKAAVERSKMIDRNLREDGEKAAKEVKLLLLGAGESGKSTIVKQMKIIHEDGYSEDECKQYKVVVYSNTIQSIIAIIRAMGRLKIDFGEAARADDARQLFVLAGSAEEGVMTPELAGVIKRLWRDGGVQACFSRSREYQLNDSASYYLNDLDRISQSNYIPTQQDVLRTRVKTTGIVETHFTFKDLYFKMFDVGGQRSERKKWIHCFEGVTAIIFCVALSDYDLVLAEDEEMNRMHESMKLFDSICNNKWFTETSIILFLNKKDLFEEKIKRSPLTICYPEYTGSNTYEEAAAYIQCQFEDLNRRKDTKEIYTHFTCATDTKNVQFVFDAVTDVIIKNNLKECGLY
A general note: GTPγS resists hydrolysis and so accumulates on activated G proteins.

Test [2] concerns the target T2, Guanine nucleotide-binding protein G(o) subunit alpha (Homo sapiens, UniProt P09471). Briefly: Concentration required to stimulate binding of [35S]GTP-gamma-S, with G alpha o1. The essentials: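 Gαo: His-tagged recombinant subunit from E. coli BL21/DE3, IMAC-purified. 3 pmol, native or vesicle-reconstituted, incubated 30 min at 20 °C with 0.1 μM [35S]GTPγS in Hepes-NaOH/EDTA/DTT/100 μM MgSO4 mix. The reaction was stopped with ice-cold Tris/MgCl2/NaCl buffer, filtered on cellulose nitrate and washed. EC50 was derived from eight concentrations spanning 1×10^-7 to 1×10^-4 M.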
Target sequence in this assay (P09471 whole entry): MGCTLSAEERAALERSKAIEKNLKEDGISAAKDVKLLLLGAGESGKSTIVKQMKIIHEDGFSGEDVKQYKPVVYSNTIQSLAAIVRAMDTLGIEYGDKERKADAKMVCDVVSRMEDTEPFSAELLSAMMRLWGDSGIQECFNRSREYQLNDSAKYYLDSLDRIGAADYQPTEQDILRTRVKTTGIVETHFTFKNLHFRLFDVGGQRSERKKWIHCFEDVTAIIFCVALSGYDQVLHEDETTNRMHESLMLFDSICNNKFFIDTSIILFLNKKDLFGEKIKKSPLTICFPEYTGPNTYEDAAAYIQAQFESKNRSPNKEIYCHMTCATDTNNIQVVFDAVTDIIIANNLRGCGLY

Test [3] deals with T3, Guanine nucleotide-binding protein G(i) subunit alpha-1 (Homo sapiens, UniProt P63096). Briefly: Percent stimulation of [35S]GTP-gamma-S, binding to G alpha i1 at 5E-5 M of basal for 30 minutes. The essentials:
(§2)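 Recombinant His-tagged Gαi subunit (3 pmol, native or in lipid vesicles) was incubated with compound at 5×10^-5 M and 0.1 μM [35S]GTPγS, 30 min at 30 °C, in 50 mM Hepes-NaOH, 1 mM EDTA, 1 mM DTT, 100 μM MgSO4. Filter-bound GTPγS after ice-cold stop and cellulose-nitrate filtration is expressed as percent of basal.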

For test [4], the target named is T2, Guanine nucleotide-binding protein G(o) subunit alpha. Briefly: Percent stimulation of [35S]GTP-gamma-S, binding to G alpha o1 at 5E-5 M of basal for 30 minutes. The essentials: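 With Gαo (3 pmol recombinant His-tagged subunit, native or vesicle-reconstituted), binding of 0.1 μM [35S]GTPγS was measured during 30 min at 20 °C with compound at 5×10^-5 M, in Hepes-NaOH buffer with EDTA, DTT and 100 μM MgSO4. Samples were filtered on cellulose nitrate, and the value is percent of basal binding.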
Target sequence in this assay (P09471 2-354 limits assumed): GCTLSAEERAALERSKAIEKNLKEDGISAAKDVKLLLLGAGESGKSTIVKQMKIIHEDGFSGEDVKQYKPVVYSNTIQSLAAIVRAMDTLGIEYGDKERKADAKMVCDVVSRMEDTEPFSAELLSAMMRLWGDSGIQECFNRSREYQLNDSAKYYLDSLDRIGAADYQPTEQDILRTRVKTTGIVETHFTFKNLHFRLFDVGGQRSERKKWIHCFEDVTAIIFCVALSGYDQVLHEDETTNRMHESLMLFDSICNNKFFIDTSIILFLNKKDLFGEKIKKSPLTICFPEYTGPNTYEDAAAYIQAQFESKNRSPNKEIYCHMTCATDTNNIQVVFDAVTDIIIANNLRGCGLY

Test [5] addresses T1, Guanine nucleotide-binding protein G(i) subunit alpha-3. Briefly: Percent stimulation of [35S]GTP-gamma-S, binding to G alpha i3 at 3E-5 M of basal for 30 minutes.
The target in test [6] is T3, Guanine nucleotide-binding protein G(i) subunit alpha-1. Briefly: Concentration required to stimulate binding of [35S]GTP-gamma-S, with G alpha i1. The essentials: as §1
Test [7] concerns the target T1, Guanine nucleotide-binding protein G(i) subunit alpha-3. Briefly: Percent stimulation of [35S]GTP-gamma-S, binding to G alpha i3 at 5E-5 M of basal for 30 minutes. The essentials: as §2

For orientation: EC50 means the concentration at which the effect is half-maximal. Higher therefore signals a less potent agent.

T3 sequence (P63096 whole entry): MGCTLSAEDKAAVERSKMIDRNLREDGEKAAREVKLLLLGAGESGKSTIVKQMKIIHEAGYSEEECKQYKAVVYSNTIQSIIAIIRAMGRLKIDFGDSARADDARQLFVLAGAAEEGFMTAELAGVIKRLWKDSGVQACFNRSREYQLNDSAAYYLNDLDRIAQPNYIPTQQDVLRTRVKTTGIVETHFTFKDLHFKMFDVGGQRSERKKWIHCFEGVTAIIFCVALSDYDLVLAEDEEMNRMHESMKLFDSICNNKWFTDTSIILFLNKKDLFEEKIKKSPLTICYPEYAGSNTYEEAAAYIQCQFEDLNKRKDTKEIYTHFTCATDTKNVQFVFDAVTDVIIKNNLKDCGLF

Turning to `CCCCCCCCCCCCCCCNN1CCNCC1`, the figures for the EC50 in test [1], in test [2] and in test [6] were 19 µM, 6.1 µM and 15.9 µM, respectively. In addition, the Stimulation in test [3] came out at 5060%; in test [4] it was 5580%; in test [5], 5720%.
Take `CCCCCCCCCCCCCCCNC1CCNCC1`: the EC50 worked out at 11.2 µM in test [1], 13.3 µM in test [2] and 11.8 µM in test [6]. In addition, the Stimulation in test [3] amounted to 3370%; in test [4], 3830%; in test [7] it was 3440%.

The record behind these values is ChEMBL document CHEMBL1140445, “Design, synthesis, and preliminary pharmacological evaluation of a set of small molecules that directly activate gi proteins” (J Med Chem, 2005).
